From ChEMBL document CHEMBL4665669, “Novel tertiary sulfonamide derivatives containing benzimidazole moiety as potent anti-gastric cancer agents: Design, synthesis and SAR studies” (Eur J Med Chem, 2019)
pIC50: −log10 of the molar value. Active and inactive are the calls of the source. No cut-off for these calls is given here.

Legend:
[1] = tested on: SGC-7901; test: Inhibition of Ras/Raf/MEK/ERK signalling pathway in human SGC-7901 cells assessed as downregulation of c-Myc expression at 0.5 to 1.5 umol/L after 48 hrs by Western blot analysis; type: cell-based; conditions: dose micromol/L 0.5-1.5, time 48.0 hrs
Method in brief: (§1)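 Cells treated with graded concentrations or DMSO for 48 h, then harvested and lysed. Lysates denatured, resolved by SDS-PAGE and transferred to nitrocellulose. Membranes blocked with 5% skimmed milk and probed with primary antibodies at 4 °C for 8 h, then with secondary antibodies. Bands detected by ECL.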

[2] = tested on: MGC-803; test: Induction of apoptosis in human MGC-803 cells assessed as cleavage of caspase-7 at 0.5 to 1.5 umol/L after 48 hrs Western blot analysis; type: functional, cell-based; conditions: dose micromol/L 0.5-1.5, time 48.0 hrs
Method in brief: (§2)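 Western blot. Cells were treated with compound concentrations or DMSO for 48 h, then lysed, and lysates were denatured, run on SDS-PAGE and transferred to nitrocellulose. After blocking in 5% skimmed milk, membranes were incubated with primary antibodies at 4 °C for 8 h, then secondary antibodies, with ECL detection.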

[3] = tested on: HGC-27; test: Inhibition of Akt/mTOR signalling pathway in human HGC-27 cells assessed as decrease in mTOR phosphorylation at Ser2448 residue at 0.5 to 1.5 umol/L after 48 hrs by Western blot analysis; type: cell-based; conditions: dose micromol/L 0.5-1.5, time 48.0 hrs; method in brief: as §1
[4] = tested on: HGC-27; test: Inhibition of Ras/Raf/MEK/ERK signalling pathway in human HGC-27 cells assessed as downregulation of FoxO3a expression at 0.5 to 1.5 umol/L after 48 hrs by Western blot analysis; type: cell-based; conditions: dose micromol/L 0.5-1.5, time 48.0 hrs; method in brief: as §1
[5] = tested on: MGC-803; test: Inhibition of colony formation in human MGC-803 cells at 0.5 to 1.5 umol/L after 7 days by crystal violet staining based assay; type: functional, cell-based; conditions: dose micromol/L 0.5-1.5, time 7.0 day
Method in brief: (§3)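 5000 cells per well seeded and held 24 h at 37 °C, 5% CO2, then exposed to graded concentrations (0.5, 1, 1.5 µmol/L). After 7 days the medium was removed and wells were washed twice with PBS. Colonies fixed in 4% paraformaldehyde and stained with 0.1% crystal violet.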

[6] = tested on: SGC-7901; test: Induction of apoptosis in human SGC-7901 cells assessed as cleavage of PARP at 0.5 to 1.5 umol/L after 48 hrs Western blot analysis; type: functional, cell-based; conditions: dose micromol/L 0.5-1.5, time 48.0 hrs; method in brief: as §2
[7] = tested on: HGC-27; test: Induction of apoptosis in human HGC-27 cells assessed as increase in nucleus concentration at 0.5 to 1.5 umol/L after 48 hrs by imaging analysis; type: functional, cell-based; conditions: dose micromol/L 0.5-1.5, time 48.0 hrs
[8] = tested on: HGC-27; test: Anticancer activity against human HGC-27 cells assessed as cell growth at 0.5 to 1.5 umol/L after 48 hrs by MTT assay relative to control; type: functional; conditions: dose micromol/L 0.5-1.5
[9] = tested on: SGC-7901; test: Cell cycle arrest in human SGC-7901 cells assessed as accumulation at G2/M phase at 0.5 to 1.5 umol/L after 48 hrs by RNase/propidium iodide staining based flow cytometry; type: functional; conditions: dose micromol/L 0.5-1.5, time 48.0 hrs
Method in brief: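 MGC-803, SGC-7901 and HGC-27 cells were seeded in 6-well plates and treated 48 h with compound or DMSO. Cells were then harvested and fixed in 70% cold ethanol at 4 °C for 8 h, and cell-cycle phase distribution was quantified by flow cytometry.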

[10] = tested on: SGC-7901; test: Induction of apoptosis in human SGC-7901 cells assessed as cleavage of caspase-7 at 0.5 to 1.5 umol/L after 48 hrs Western blot analysis; type: functional, cell-based; conditions: dose micromol/L 0.5-1.5, time 48.0 hrs; method in brief: as §2
[11] = tested on: MGC-803; test: Induction of apoptosis in human MGC-803 cells assessed as downregulation of XIAP level at 0.5 to 1.5 umol/L after 48 hrs Western blot analysis; type: functional, cell-based; conditions: dose micromol/L 0.5-1.5, time 48.0 hrs; method in brief: as §2
[12] = tested on: MGC-803; test: Inhibition of Akt/mTOR signalling pathway in human MGC-803 cells assessed as decrease in mTOR phosphorylation at Ser2448 residue at 0.5 to 1.5 umol/L after 48 hrs by Western blot analysis; type: cell-based; conditions: dose micromol/L 0.5-1.5, time 48.0 hrs; method in brief: as §1
[13] = tested on: MGC-803; test: Inhibition of Ras/Raf/MEK/ERK signalling pathway in human MGC-803 cells assessed as decrease in MEK1 phosphorylation after 48 hrs by Western blot analysis; type: cell-based; conditions: dose micromol/L 0.5-1.5, time 48.0 hrs; method in brief: as §1
[14] = tested on: SGC-7901; test: Anticancer activity against human SGC-7901 cells assessed as cell growth at 0.5 to 1.5 umol/L after 48 hrs by MTT assay relative to control; type: functional; conditions: dose micromol/L 0.5-1.5
[15] = tested on: SGC-7901; test: Induction of apoptosis in human SGC-7901 cells after 48 hrs by flow cytometry analysis; type: functional, cell-based; conditions: dose micromol/L 0.5-1.5, time 48.0 hrs
[16] = tested on: SGC-7901; test: Cell cycle arrest at M phase in human SGC-7901 cells assessed as upregulation of p-Histone-3 level at 0.5 to 1.5 umol/L after 48 hrs by Western blot analysis; type: functional, cell-based; conditions: dose micromol/L 0.5-1.5, time 48.0 hrs; method in brief: as §2
[17] = tested on: SGC-7901; test: Inhibition of Akt/mTOR signalling pathway in human SGC-7901 cells assessed as decrease in mTOR phosphorylation at Ser2448 residue at 0.5 to 1.5 umol/L after 48 hrs by Western blot analysis; type: cell-based; conditions: dose micromol/L 0.5-1.5, time 48.0 hrs; method in brief: as §1
[18] = Selectivity index, ratio of IC50 for human GES1 cells to IC50 for human HGC-27 cells assessed as inhibition of cell proliferation after 48 hrs by MTT assay
Method in brief: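 Fold selectivity is the IC50 in GES-1 normal gastric epithelial cells divided by the IC50 in the gastric cancer line (HGC-27, MGC-803 or SGC-7901). Both IC50s come from 48 h exposure, MTT (4 h, 37 °C), DMSO solubilisation and 490 nm absorbance, with three independent experiments.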

[19] = tested on: HGC-27; test: Induction of apoptosis in human HGC-27 cells assessed as downregulation of XIAP level at 0.5 to 1.5 umol/L after 48 hrs Western blot analysis; type: functional, cell-based; conditions: dose micromol/L 0.5-1.5, time 48.0 hrs; method in brief: as §2
[20] = tested on: SGC-7901; test: Inhibition of Akt/mTOR signalling pathway in human SGC-7901 cells assessed as decrease in AKT phosphorylation at Ser473 residue at 0.5 to 1.5 umol/L after 48 hrs by Western blot analysis; type: cell-based; conditions: dose micromol/L 0.5-1.5, time 48.0 hrs; method in brief: as §1
[21] = tested on: GES1; test: Cytotoxicity against human GES1 cells assessed as inhibition of cell proliferation after 48 hrs by MTT assay; type: cell-based; conditions: GES1, 48 h
Method in brief: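 Normal gastric epithelial GES-1 cells were exposed to compound for 48 h. MTT was then added for 4 h at 37 °C. Formazan was dissolved in DMSO after the supernatant was removed, and absorbance was read at 490 nm. IC50 was computed from three independent experiments, given as mean SD.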

[22] = tested on: HGC-27; test: Cell cycle arrest at G2 phase in human HGC-27 cells assessed as downregulation of Cyclin B level at 0.5 to 1.5 umol/L after 48 hrs by Western blot analysis; type: functional, cell-based; conditions: dose micromol/L 0.5-1.5, time 48.0 hrs; method in brief: as §2
[23] = tested on: MGC-803; test: Induction of apoptosis in human MGC-803 cells assessed as downregulation of Bcl-2 level at 0.5 to 1.5 umol/L after 48 hrs Western blot analysis; type: functional, cell-based; conditions: dose micromol/L 0.5-1.5, time 48.0 hrs; method in brief: as §2
[24] = tested on: SGC-7901; test: Induction of apoptosis in human SGC-7901 cells induction of DNA fragmentation at 0.5 to 1.5 umol/L after 48 hrs by imaging analysis; type: functional, cell-based; conditions: dose micromol/L 0.5-1.5, time 48.0 hrs
[25] = tested on: MGC-803; test: Cell cycle arrest at M phase in human MGC-803 cells assessed as upregulation of p-Histone-3 level at 0.5 to 1.5 umol/L after 48 hrs by Western blot analysis; type: functional, cell-based; conditions: dose micromol/L 0.5-1.5, time 48.0 hrs; method in brief: as §2
[26] = tested on: SGC-7901; test: Inhibition of Ras/Raf/MEK/ERK signalling pathway in human SGC-7901 cells assessed as decrease in MEK1 phosphorylation after 48 hrs by Western blot analysis; type: cell-based; conditions: dose micromol/L 0.5-1.5, time 48.0 hrs; method in brief: as §1
[27] = tested on: HGC-27; test: Inhibition of colony formation in human HGC-27 cells at 0.5 to 1.5 umol/L after 7 days by crystal violet staining based assay; type: functional, cell-based; conditions: dose micromol/L 0.5-1.5, time 7.0 day; method in brief: as §3

COc1cc(N(Cc2nc3ccccc3[nH]2)S(=O)(=O)c2ccc(C)cc2)cc(OC)c1OC
inhibition [1]: Active
Activity [2]: Active
inhibition [3]: Active
inhibition [4]: Active
inhibition [5]: Active
Activity [6]: Active
Activity [7]: Active
fold change (FC) [8]: <2
Activity [9]: Active
Activity [10]: Active
Activity [11]: Active
inhibition [12]: Active
inhibition [13]: Dose-dependent effect
fold change (FC) [14]: <2
Activity [15]: Dose-dependent effect
Activity [16]: Active
inhibition [17]: Active
Ratio IC50 [18]: 9.4
Activity [19]: Active
inhibition [20]: Active
pIC50 [21]: 4.82
Activity [22]: Active
Activity [23]: Active
Activity [24]: Active
Activity [25]: Active
inhibition [26]: Dose-dependent effect
inhibition [27]: Active
